Sampled rows, rich in hits. Any-hit rate of the full collection: about 4.4%.
SENP1 inh = blocks the human SENP1 SUMO protease catalytic domain. Q9P0U3. inhibition, % at 10 µM. 0.21% of 360,000 active. recombinant SENP1 catalytic domain, CyPet-SUMO1-YPet FRET cleavage. AID 624204;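 active = inhibition at least 30% at 10 µM, raw YFP signal under a set limit, fluorescence ratio 0.5 to 1.5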
Target sequence (Q9P0U3 419-644 limits assumed): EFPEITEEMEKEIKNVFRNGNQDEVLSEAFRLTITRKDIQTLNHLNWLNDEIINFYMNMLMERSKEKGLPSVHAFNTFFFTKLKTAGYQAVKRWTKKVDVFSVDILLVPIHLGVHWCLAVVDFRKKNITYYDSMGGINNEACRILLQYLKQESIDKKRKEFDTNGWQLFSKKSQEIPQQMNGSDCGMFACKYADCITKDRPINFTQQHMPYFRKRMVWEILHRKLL
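system = hSENP1 catalytic domain, recombinant | reagent = SFCypet-SUMO1-SFYpet substrate at 25 nM | doses = one dose per compound, 10 µM, 0.5% DMSO | incubation = enzyme reaction for 50 min at room temperature, dark | measured by = FRET, CFP and YFP emission | controls = no-enzyme low, enzyme-DMSO high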
MPTP block = inhibitors of mitochondrial permeability transition pore; 1.4% of 360,000 active; isolated mouse mitochondria, Ca2+ swelling absorbance, 30 min; AID 602449; inhibition, % at 10 µM;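 active = inhibition of 50% or more, scaled per plate between neutral and stimulator controls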
NR3A LBD binder = modulators (binders) of human NR3A ligand-binding domain | NR3A LBD differential scanning fluorimetry, Tm shift; 0% = protein alone, 100% = glycine-bound protein | Tm shift relative to glycine control, % at 25 µM | 2.5% of 340,000 active | AID 1259313;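 active = melting temperature shift of at least 10% of the positive control shift, at one fixed dose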
EBI2 block = EBI2 (human) antagonism; P32249; EBI2 beta-arrestin recruitment, luminescence, 7a,25-OHC stimulated; inhibition, % at 5 µM; 0.81% of 360,000 active; in the data active = inhibition above about 38%;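 also: enzyme fragment complementation signal reports receptor beta-arrestin coupling in cells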
Target sequence (P32249 whole entry, looked up, the tested form may be a part): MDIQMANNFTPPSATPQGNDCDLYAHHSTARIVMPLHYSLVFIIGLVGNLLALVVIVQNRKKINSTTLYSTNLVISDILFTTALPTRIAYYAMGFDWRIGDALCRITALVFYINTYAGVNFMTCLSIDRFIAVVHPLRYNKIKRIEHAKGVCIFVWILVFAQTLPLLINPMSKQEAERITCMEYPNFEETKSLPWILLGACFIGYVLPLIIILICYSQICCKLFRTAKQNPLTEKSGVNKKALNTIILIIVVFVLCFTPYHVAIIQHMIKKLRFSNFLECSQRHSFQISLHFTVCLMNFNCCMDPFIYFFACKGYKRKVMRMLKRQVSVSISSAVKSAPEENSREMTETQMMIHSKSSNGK
MPTP counter = Rhodamine 123 counter-screen of mitochondrial pore hits; 78% of 5,000 active; isolated mitochondria, membrane potential, Rhodamine 123 fluorescence; inhibition, % at 10 µM; shares compounds with MPTP block; AID 624504; in the data active = inhibition above about 22%
MPTP swell DR = dose response confirmation of mitochondrial permeability transition pore inhibitors. shares compounds with MPTP block. isolated mitochondria swelling, absorbance. IC50, µM. 58% of 780 active; in the data active = IC50 below about 20 µM
MPTP cs DR = counter-screen for mitochondrial permeability transition pore inhibitors, dose response | shares compounds with MPTP block | isolated mitochondria counterscreen, fluorescence read-out | IC50, µM | 49% of 780 active | AID 651564; in the data active = IC50 below about 80 µM
Large screens that a line does not name were inactive (follow-up assays come after a bar, where shown).

CCCCCSc1cc(O)c(C(CNC)C(C)C)cc1OC (stereo not drawn)	none
CCC(=NCc1ccc2c(c1)OCO2)c1c(O)n(C2CCCCC2)c(=O)[nH]c1=O	MPTP block 77.9 | MPTP counter 67.8
CCC12CN3CC(CC)(CN(C1)C3c1cccnc1)C2=O (stereo not drawn)	none
CCCCN1C(=O)/C(=C\c2ccco2)C(=O)N(CCc2ccccc2)C1=O	MPTP block 67.7 | MPTP counter inactive
CC(C)CCNC(=O)c1cc(C(=O)c2cc(Br)ccc2O)cn(CCC(C)C)c1=O	MPTP block 93.3 | MPTP counter inactive | MPTP swell DR inactive | MPTP cs DR <2.5
CN(C)c1ccc(-[n+]2c(-c3ccccc3)cc(-c3ccccc3)cc2-c2ccccc2)cc1	none
CCCCCSc1cc(OC)c(CCN(C)C)cc1OC	MPTP block 83.8 | MPTP counter inactive | MPTP swell DR 6.33 | MPTP cs DR inactive
CCN(CC)P(=O)(NC(=O)C(Cl)(Cl)Cl)N(CC)CC.[Cl-].[Cl-].[Cl-].[Nd+3]	none
C/C=C1/CN2[C@@H]3C4CO[C@@H]3c3c([nH]c5cc(OC)ccc35)[C@@H]2CC14 (stereo partly drawn)	none
C[C@]12CCC3C(CC[C@H]4C[C@@H](O)CC[C@]34C)C1C/C(=N/O)[C@@H]2O (stereo partly drawn)	none
CCN1C(=O)C(=Cc2cc(C)n(C3CC3)c2C)C(=O)N(CC)C1=S	none
COCCNC(=S)N1Cc2ccccc2-n2nncc2C1	none (no result: NR3A LBD binder)
O=C(CF)NC(NC(=S)Nc1cccc([N+](=O)[O-])c1)C(Cl)(Cl)Cl (stereo not drawn)	MPTP block 79.0 | MPTP counter 92.3
CC(C)(C)c1cc(C=C(C#N)C#N)cc(C(C)(C)C)c1O	MPTP block 108.1 | MPTP counter 89.2
Cc1ccc(N=C(/N=C(\N)N[N+](=O)[O-])Nc2ccc(C)cc2)cc1	none
Oc1cc(Cl)c(Cl)c(Cl)c1Cl	MPTP block 79.2 | MPTP counter 98.8
CCCCCc1nc2c(c(=O)c3ccccc3n2C)c(=O)n1C1CCCCCC1	MPTP block 87.4 | MPTP counter inactive
Cc1ccccc1C(O)(Cc1ccccc1)C1CN2CCC1CC2 (stereo not drawn)	MPTP block 61.8 | MPTP counter inactive | MPTP swell DR 16.5 | MPTP cs DR inactive
CN1C2CCC1CC(OC(=O)c1ccc(Cl)cc1)C2 (stereo not drawn)	none
Fc1ccc(C(OCCN2CCN(CCCc3ccccc3)CC2)c2ccc(F)cc2)cc1	MPTP block 96.9 | MPTP counter inactive
CCN(CC)S(=O)(=O)c1ccc(C(=O)NC2CN3CCC2CC3)cc1 (stereo not drawn)	none
CCOc1cc(C2NCc3ccccc3-n3cccc32)ccc1O (stereo not drawn)	MPTP block 87.6 | MPTP counter inactive | MPTP swell DR 7.09 | MPTP cs DR inactive
Oc1cc(Cl)c(Cl)c(Cl)c1	MPTP block 94.9 | MPTP counter 87.0
CCc1ccc(CN2CCN(Cc3ccc(SC)cc3)CC2)cc1	MPTP block 56.5 | MPTP counter inactive | MPTP swell DR inactive | MPTP cs DR 45.1
O=C(c1cc(C(=O)NCc2ccccc2)c(=O)n(Cc2ccccc2)c1)c1cc(Cl)ccc1O	MPTP block 82.4, NR3A LBD binder 13.1 | MPTP counter 75.4
O=C1NC(=S)SC1=Cc1ccc(N(CCCl)CCCl)cc1	MPTP block 52.9 | MPTP counter 66.6
CCN1CCC2(CCNC2)C1 (stereo not drawn)	none
O=C1NC(=O)N(Cc2ccccc2)C(=O)/C1=C\c1ccco1	none
Cc1ccc(-c2cc(-c3ccc(C)cc3)[n+](-c3ccccc3)c(-c3ccc(C)cc3)c2)cc1	MPTP block 94.9 | MPTP counter 100.7
CCN1C(=O)C(=Cc2ccc(C)s2)C(=O)N(CC)C1=S	MPTP block 72.6 | MPTP counter inactive
Fc1ccc(C(OCCN2CCCC2)c2ccc(F)cc2)cc1	none
N#CC1=C(N)Oc2c(c(=O)oc3ccccc23)C1c1ccc([N+](=O)[O-])o1 (stereo not drawn)	none
Cc1ccc(-c2cc(-c3ccccc3)cc(-c3ccccc3)[n+]2-c2ccccc2)cc1	none
c1ccc2c(CNC3CCCCCC3)c[nH]c2c1	MPTP block 71.1 | MPTP counter inactive | MPTP swell DR 8.66 | MPTP cs DR 72.8
CCCCn1c(=O)c(C(=O)Nc2ccsc2C(=O)OC)c(O)c2ccccc21	none
Cc1cc(S(=O)(=O)NCc2ccccc2)ccc1OCC(=O)N1CCN(C)CC1	none
CN1[C@@H]2CC[C@H]1CC(OC1c3ccccc3CCc3ccccc31)C2 (stereo partly drawn)	MPTP block 97.4 | MPTP counter inactive | MPTP swell DR 7.78 | MPTP cs DR inactive
O=C1N(c2ccc(Cl)cc2)C(c2cccnc2)N2CCCN12 (stereo not drawn)	MPTP block 67.4 | MPTP counter 103.8
CC(c1ccccc1)n1cncc1C(=O)N1CCCC1=O (stereo not drawn)	none
CCC(=NCCO)c1c(O)n(C2CCCCC2)c(=O)[nH]c1=O	none
CN(C)CCOc1ccc(/C(=C(/CCCl)c2ccccc2)c2ccccc2)cc1	MPTP block 105.9 | MPTP counter inactive | MPTP swell DR 6.66 | MPTP cs DR 41.1
Cc1cc2c(C(C)C)c(O)c(O)c(C=O)c2c(O)c1-c1c(C)cc2c(C(C)C)c(O)c(O)c(C=O)c2c1O	MPTP block 84.8 (no result: NR3A LBD binder) | MPTP counter inactive
O=C(O)CCCc1ccc(N(CCCl)CCCl)cc1	none
CCOP(=S)(OCC)SCSP(=S)(OCC)OCC	none
CC(C)CCNC(=O)c1cc(C(=O)c2cc(F)ccc2O)cn(CCC(C)C)c1=O	MPTP block 52.8 | MPTP counter inactive | MPTP swell DR inactive | MPTP cs DR 5.94
O=C(c1ccc2c3c(cccc13)CC2)C1CCCN(CC2CC2)C1 (stereo not drawn)	none
CSc1ccc(CN2CCN(c3ccccc3C)CC2)cc1	none
c1ccc(CCCN2CCN(CCOC(c3ccccc3)c3ccccc3)CC2)cc1	MPTP block 80.1 | MPTP counter inactive
CN(C)C(=O)Oc1ccc(C(=O)c2ccccc2)cc1	none
CC(=O)CCC(C)=O	none
c1ccc(-c2cc(-c3ccccc3)[n+](-c3ccccc3)c(-c3ccccc3)c2)cc1	MPTP block 63.7 | MPTP counter 88.9
C/C(=N\NC(N)=S)C1=CCC2C3CC[C@H]4CC(O)CC[C@]4(C)C3CC[C@]12C (stereo partly drawn)	MPTP block 65.0 | MPTP counter inactive | MPTP swell DR 18.4 | MPTP cs DR 22
Oc1ccc(Cl)c(Cl)c1	none
N#CC1c2ccccc2-n2nncc2CN1C(=O)CCc1ccccc1 (stereo not drawn)	none

High-throughput results: PubChem BioAssay, Sanford-Burnham Center for Chemical Genomics
